The values that follow come from ChEMBL document CHEMBL4152210, “Design, synthesis, anti-lung cancer activity, and chemosensitization of tumor-selective MCACs based on ROS-mediated JNK pathway activation and NF-κB pathway inhibition” (Eur J Med Chem, 2018).

The subject of data set [1] is A549. In words: Anticlonogenic activity against human A549 cells assessed as inhibition of clonogenic growth at 0.25 uM incubated for 2 days followed by replacement of growth media and measured after 8 days by crystal violet staining-based assay relative to control. Format: functional. Summed up:
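A549 seeded at 1000 cells per well in 6-well plates, exposed to drug alone or combined with cisplatin or 5-Fu over a concentration series. Drug-containing medium replaced after 2 days. After a further 8 days, fixed with 1% methanol/1% formaldehyde and stained with 0.5% crystal violet. Percent inhibition at each concentration calculated relative to control.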

The test system of data set [2] is A549. Put plainly: Induction of apoptosis in human A549 cells assessed as increase in Bax level at 1 to 10 uM after 24 hrs by Western blot analysis. The data set is classed as functional, cell-based. A digest of the protocol:
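A549 treated at 1, 5 or 10 µM, or with BMS345541 (20 µM), for 24 h. Cleaved PARP and Bax detected by western blot (10% SDS-PAGE, PVDF, 5% milk block, HRP secondary).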

Data set [3] deals with Mitogen-activated protein kinase 8/9 (Homo sapiens) (UniProt P45983+P45984). Put plainly: Induction of JNK 1/2 phosphorylatyion in human A549 cells after 6 hrs by Western blot analysis. The data set is classed as cell-based. A digest of the protocol: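 A549 exposed at 10 µM for varying times, or at various concentrations for 6 h. Inhibition arms pretreated 1 h with SP600125 (10 µM) or NAC (5 mM) before 10 µM for 6 h. Lysates run on 10% SDS-PAGE and transferred to PVDF. p-JNK probed, GAPDH as loading control.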
Chain of Mitogen-activated protein kinase 8/9 (Homo sapiens) (P45983 whole entry, looked up): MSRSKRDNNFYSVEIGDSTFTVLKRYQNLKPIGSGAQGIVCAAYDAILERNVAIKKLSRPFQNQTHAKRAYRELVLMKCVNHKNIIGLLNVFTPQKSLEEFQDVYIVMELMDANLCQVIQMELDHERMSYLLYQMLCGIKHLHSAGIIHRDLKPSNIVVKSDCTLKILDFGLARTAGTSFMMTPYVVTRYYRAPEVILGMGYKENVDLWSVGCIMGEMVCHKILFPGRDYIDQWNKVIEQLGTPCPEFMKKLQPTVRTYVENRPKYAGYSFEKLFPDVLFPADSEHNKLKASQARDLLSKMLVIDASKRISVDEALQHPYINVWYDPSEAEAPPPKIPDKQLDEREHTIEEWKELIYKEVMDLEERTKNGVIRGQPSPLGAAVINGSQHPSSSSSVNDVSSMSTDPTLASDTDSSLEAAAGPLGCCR
Chain of Mitogen-activated protein kinase 8/9 (Homo sapiens) (P45984 whole entry, looked up): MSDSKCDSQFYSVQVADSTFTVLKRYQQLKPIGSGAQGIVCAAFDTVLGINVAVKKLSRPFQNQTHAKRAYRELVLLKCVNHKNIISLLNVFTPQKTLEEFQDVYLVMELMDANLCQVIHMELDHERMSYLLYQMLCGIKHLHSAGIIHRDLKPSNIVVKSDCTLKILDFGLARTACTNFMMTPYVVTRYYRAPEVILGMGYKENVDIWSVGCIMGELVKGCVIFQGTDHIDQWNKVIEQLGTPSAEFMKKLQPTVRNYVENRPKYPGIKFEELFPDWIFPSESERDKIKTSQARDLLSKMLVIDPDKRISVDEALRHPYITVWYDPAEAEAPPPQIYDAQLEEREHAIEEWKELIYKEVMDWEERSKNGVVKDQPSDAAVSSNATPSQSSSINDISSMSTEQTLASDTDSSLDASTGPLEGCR

In data set [4] the test system is A549. In words: Induction of ROS generation in human A549 cells at 10 uM after 12 hrs by DCFDA staining based flow cytometric analysis. The data set is classed as functional, cell-based. To be noted: in the assay text read “after 9 hrs” for “after 12 hrs”. A digest of the protocol: (§1)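 A549 (6 × 10^5 per 60 mm dish) exposed to 10 µM over a time course up to 12 h, or at 1, 5 or 10 µM for 9 h. Optional NAC (5 mM) pretreatment for 1 h before 10 µM for 9 h. Cells loaded with DCF-DA (10 µM) for 30 min at 37 °C in the dark, washed, and read by flow cytometry.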
(In general: A flow cytometer gives signals particle by particle.)

Data set [5] concerns A549. In words: Induction of ROS generation in human A549 cells at 10 uM preincubated with NAC for 1 hr followed by compound addition and measured after 9 hrs by DCFDA staining based flow cytometric analysis. Format: functional, cell-based. Summed up:
as §1

The nature of data set [6]: Selectivity index, ratio of IC50 for human HL7702 cells to IC50 for human A549 cells. The data set is classed as toxicity. A digest of the protocol:
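Selectivity index taken as the logarithm of the ratio of the HL7702 IC50 to the cancer-line IC50. […] Not calculated when an IC50 was lacking.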

One may read the inhibition as the percentage by which the read-out fell short of the control.

Calls of active or inactive are those of the source. The rule behind the calls is not given here.

Regarding `COc1cc(/C=C2\CN(C)C/C(=C\c3cc(OC)c(OC)c(OC)c3)C2=O)cc(OC)c1OC`, the inhibition at 0.25 µM in data set [1] lay within 2 to 11%. The outcome in data set [2] was Active. In addition, the Activity entry in data set [3] and in data set [4] was “Dose-dependent effect” each time. Moreover, the result in data set [5] was inactive. Further, the “log(RatioIC50)” value in data set [6] is 1.19.
